Measured values of several laboratories.
Each line is one published result; the experiments were not run side by side. ≈ marks a conversion by molar mass, not a printed value.
Organism: Lodderomyces parapsilosis
Effect on: microbial growth
Technique: broth dilution

Compound	strain	time	MIC [µg/mL]
OC(Cn1cncn1)(Cn1cncn1)c1ccc(F)cc1F	ATCC22019	48 h	50 (≈ 163 µM)
C[C@@H]1[C@H](O)[C@@H](C)/C=C/C=C/C=C/C=C/C=C/C=C/C=C/[C@H](O[C@@H]2O[C@H](C)[C@@H](O)[C@H](N)[C@@H]2O)C[C@@H]2O[C@](O)(C[C@@H](O)C[C@@H](O)[C@H](O)CC[C@@H](O)C[C@@H](O)CC(=O)O[C@H]1C)C[C@H](O)[C@H]2C(=O)O	–	–	0.5 to 1 (≈ 0.541 to 1.08 µM)
CN1CCN(CC(O)(Cn2cncn2)c2ccc(F)cc2F)CC1 (stereo not drawn)	ATCC22019	48 h	0.975 (≈ 2.89 µM)
CCCCNS(=O)(=O)c1ccc(-c2ccc3oc(C(=O)c4cc(O)c(O)c(O)c4)cc3c2)cc1	–	–	8 to 16 (≈ 16.6 to 33.2 µM)
CCCCCN1CCN(CC(O)(Cn2cncn2)c2ccc(F)cc2F)CC1 (stereo not drawn)	ATCC22019	48 h	15.6 (≈ 39.6 µM)
C[C@@H]1[C@H](O)[C@@H](C)/C=C/C=C/C=C/C=C/C=C/C=C/C=C/[C@H](O[C@@H]2O[C@H](C)[C@@H](O)[C@H](N)[C@@H]2O)C[C@@H]2O[C@](O)(C[C@@H](O)C[C@@H](O)[C@H](O)CC[C@@H](O)C[C@@H](O)CC(=O)O[C@H]1C)C[C@H](O)[C@H]2C(=O)O	ATCC22019	–	0.5 (≈ 0.541 µM)
CCCCCN1CCNCC1	ATCC22019	48 h	> 31.3
O=C1/C(=C/c2cc(O)c(O)c(O)c2)Oc2ccccc21	–	–	8 (≈ 29.6 µM)
OC(Cn1cncn1)(Cn1cncn1)c1ccc(F)cc1F	ATCC22019	–	1 (≈ 3.27 µM)
